Data: ChEMBL document CHEMBL3739273, “Synthesis, biological activity evaluation and molecular docking studies of novel coumarin substituted thiazolyl-3-aryl-pyrazole-4-carbaldehydes” (Bioorg Med Chem Lett, 2015)
Converted amounts (≈) assume the structure as drawn. The source made the active and inactive calls. No cut-off for these calls is given here.

Legend:
[1] = Anticancer activity against human DU145 cells assessed as cell viability after 48 hrs by MTT assay; format: functional, cell-based; details: DU-145, 48 h
How it was run: (§1)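 MTT cytotoxicity assay in human DU-145 prostate, MCF-7 breast and HeLa cervical cancer cell lines. Doxorubicin was the reference drug.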

MCF7 = experiment: Anticancer activity against human MCF7 cells assessed as cell viability after 48 hrs by MTT assay; format: functional, cell-based; details: MCF7, 48 h; how it was run: as §1
HeLa = experiment: Anticancer activity against human HeLa cells assessed as cell viability after 48 hrs by MTT assay; format: functional, cell-based; how it was run: as §1
Escherichia coli [2] = experiment: Antibacterial activity against Escherichia coli ATCC 8739 after 24 hrs by microtiter plate method; format: functional
How it was run: (§2)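 Test concentrations reported in µg/mL. Gentamycin sulfate and ampicillin were the reference drugs.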

Klebsiella pneumoniae [3] = experiment: Antibacterial activity against Klebsiella pneumoniae ATCC 43816 after 24 hrs by microtiter plate method; format: functional; how it was run: as §2
Proteus vulgaris [4] = experiment: Antibacterial activity against Proteus vulgaris ATCC 13315 after 24 hrs by microtiter plate method; format: functional; how it was run: as §2
Staphylococcus aureus [5] = experiment: Antibacterial activity against methicillin-resistant Staphylococcus aureus NCTC 13616 after 24 hrs by microtiter plate method; format: functional
Bacillus spizizenii [6] = experiment: Antibacterial activity against Bacillus subtilis ATCC 6633 after 24 hrs by microtiter plate method; format: functional; how it was run: as §2
Bacillus cereus [7] = experiment: Antibacterial activity against Bacillus cereus ATCC 14579 after 24 hrs by microtiter plate method; format: functional; how it was run: as §2
Escherichia coli [8] = experiment: Bactericidal activity against Escherichia coli ATCC 8739 after 24 hrs; format: functional; details: for MBC: ATCC 8739, 24 h, read-out: MBC99.9
How it was run: (§3)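 MBC determined by a standard MBC protocol alongside the MIC, with values in µg/mL. Gentamycin sulfate and ampicillin were the references.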

Klebsiella pneumoniae [9] = experiment: Bactericidal activity against Klebsiella pneumoniae ATCC 43816 after 24 hrs; format: functional; details: for MBC: ATCC 43816, 24 h, read-out: MBC99.9; how it was run: as §3
Proteus vulgaris [10] = experiment: Bactericidal activity against Proteus vulgaris ATCC 13315 after 24 hrs; format: functional; details: for MBC: ATCC 13315, 24 h, read-out: MBC99.9; how it was run: as §3
Staphylococcus aureus [11] = experiment: Bactericidal activity against methicillin-resistant Staphylococcus aureus NCTC 13616 after 24 hrs; format: functional; details: for MBC: NCTC 13616, 24 h, read-out: MBC99.9
How it was run: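 MBC determined by a standard MBC protocol run alongside the MIC determination. Gentamycin sulfate and ampicillin served as reference drugs.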

Bacillus spizizenii [12] = experiment: Bactericidal activity against Bacillus subtilis ATCC 6633 after 24 hrs; format: functional; details: for MBC: ATCC 6633, 24 h, read-out: MBC99.9; how it was run: as §3
Bacillus cereus [13] = experiment: Bactericidal activity against Bacillus cereus ATCC 14579 after 24 hrs; format: functional; details: for MBC: ATCC 14579, 24 h, read-out: MBC99.9; how it was run: as §3
[14] = n-Octanol-phosphate buffer partition coefficient, log P of the compound at pH 7.4 after 30 mins by shake flask method; format: physicochemical
How it was run: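 Shake-flask partition between n-octanol and 50 mM phosphate buffer, pH 7.4. P calculated and expressed as logP.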

Cytochrome P450 2A6 = target: T1, Cytochrome P450 2A6 (Homo sapiens, UniProt P11509); experiment: Inhibition of human microsomal CYP2A6; format: ADME
T1 sequence (P11509 whole entry): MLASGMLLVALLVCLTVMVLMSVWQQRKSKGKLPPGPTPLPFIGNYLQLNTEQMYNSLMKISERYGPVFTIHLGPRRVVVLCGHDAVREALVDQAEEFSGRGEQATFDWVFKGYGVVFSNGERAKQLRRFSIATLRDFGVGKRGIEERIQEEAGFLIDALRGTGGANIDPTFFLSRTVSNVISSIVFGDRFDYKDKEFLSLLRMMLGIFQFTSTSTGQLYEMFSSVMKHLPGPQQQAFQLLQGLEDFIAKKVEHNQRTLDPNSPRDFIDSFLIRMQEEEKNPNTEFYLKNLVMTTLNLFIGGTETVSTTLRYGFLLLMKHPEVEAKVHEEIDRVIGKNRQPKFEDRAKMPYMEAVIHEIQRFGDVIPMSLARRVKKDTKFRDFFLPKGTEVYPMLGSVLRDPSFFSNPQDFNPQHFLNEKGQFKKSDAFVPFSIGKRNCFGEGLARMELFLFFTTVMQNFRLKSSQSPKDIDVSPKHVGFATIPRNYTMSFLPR

Bacillus cereus [15] = experiment: Antibacterial activity against Bacillus cereus ATCC 14579 assessed as growth inhibition at 100 ug/ml after 24 hrs by agar well diffusion method; format: functional
How it was run: (§4)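 Agar well diffusion. Compounds were tested at 10, 20, 100, 200 and 300 µg/mL, and the zone of inhibition was measured in mm. Gentamycin sulfate was the reference drug.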

Bacillus spizizenii [16] = experiment: Antibacterial activity against Bacillus subtilis ATCC 6633 assessed as growth inhibition at 100 ug/ml after 24 hrs by agar well diffusion method; format: functional, organism-based; how it was run: as §4
Proteus vulgaris [17] = experiment: Antibacterial activity against Proteus vulgaris ATCC 13315 assessed as growth inhibition at 100 ug/ml after 24 hrs by agar well diffusion method; format: functional; how it was run: as §4
Staphylococcus aureus [18] = experiment: Antibacterial activity against methicillin-resistant Staphylococcus aureus NCTC 13616 assessed as growth inhibition at 100 ug/ml after 24 hrs by agar well diffusion method; format: functional, organism-based
How it was run: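 Agar well diffusion assay with compounds applied to wells at several concentrations, including the 100 level reported here. The zone of inhibition was measured in mm. Gentamycin sulfate was the standard drug.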

Klebsiella pneumoniae [19] = experiment: Antibacterial activity against Klebsiella pneumoniae ATCC 43816 assessed as growth inhibition at 100 ug/ml after 24 hrs by agar well diffusion method; format: functional; how it was run: as §4
Escherichia coli [20] = experiment: Antibacterial activity against Escherichia coli ATCC 8739 assessed as growth inhibition at 100 ug/ml after 24 hrs by agar well diffusion method; format: functional; how it was run: as §4

| Compound | IC50 [1] [µM] | IC50 (MCF7) [µM] | IC50 (HeLa) [µM] | MIC (Escherichia coli [2]; ATCC 8739, 24 h) [µg/mL] | MIC (Klebsiella pneumoniae [3]; ATCC 43816, 24 h) [µg/mL] | MIC (Proteus vulgaris [4]; ATCC 13315, 24 h) [µg/mL] | MIC (Staphylococcus aureus [5]; NCTC 13616, 24 h) [µg/mL] | MIC (Bacillus spizizenii [6]; ATCC 6633, 24 h) [µg/mL] | MIC (Bacillus cereus [7]; ATCC 14579, 24 h) [µg/mL] | MBC (Escherichia coli [8]) [µg/mL] | MBC (Klebsiella pneumoniae [9]) [µg/mL] | MBC (Proteus vulgaris [10]) [µg/mL] | MBC (Staphylococcus aureus [11]) [µg/mL] | MBC (Bacillus spizizenii [12]) [µg/mL] | MBC (Bacillus cereus [13]) [µg/mL] | Ki (Cytochrome P450 2A6) [nM] | growth inhibition (GI) (Staphylococcus aureus [18]) | also measured |
| --- | --- | --- | --- | --- | --- | --- | --- | --- | --- | --- | --- | --- | --- | --- | --- | --- | --- | --- |
| O=Cc1cn(-c2nc(-c3cc4c(ccc5ccccc54)oc3=O)cs2)nc1-c1ccccc1 | 11.9 | 39.5 | 13.1 | 133 (≈ 295 µM) | 150 (≈ 334 µM) | 150 (≈ 334 µM) | 135 (≈ 300 µM) | 123 (≈ 273 µM) | 139 (≈ 309 µM) | 260 (≈ 578 µM) | 225 (≈ 501 µM) | 300 (≈ 667 µM) | 270 (≈ 601 µM) | 240 (≈ 534 µM) | 275 (≈ 612 µM) | 0.057 | – | logD at 0.5 h [14]: 3.54 |
| O=Cc1cn(-c2nc(-c3cc4cc(Cl)cc(Cl)c4oc3=O)cs2)nc1-c1ccccc1 | 41.1 | 76.3 | 13.8 | 120 (≈ 255 µM) | 118 (≈ 252 µM) | 132 (≈ 281 µM) | 115 (≈ 246 µM) | 123 (≈ 263 µM) | 117 (≈ 250 µM) | 240 (≈ 512 µM) | 175 (≈ 374 µM) | 260 (≈ 555 µM) | 175 (≈ 374 µM) | 250 (≈ 534 µM) | 175 (≈ 374 µM) | 3.07 | Active | growth inhibition (GI) (Bacillus cereus [15]): Active; growth inhibition (GI) (Bacillus spizizenii [16]): Active; growth inhibition (GI) (Proteus vulgaris [17]): Active; growth inhibition (GI) (Klebsiella pneumoniae [19]): Active; growth inhibition (GI) (Escherichia coli [20]): Active |
| COc1cccc2c1C(=O)c1c(O)c3c(c(O)c1C2=O)C[C@@](O)(C(=O)CO)C[C@@H]3O[C@H]1C[C@H](N)[C@H](O)[C@H](C)O1 [DOXORUBICIN] | 2.49 | – | 3.92 | – | – | – | – | – | – | – | – | – | – | – | – | – | – | – |
| GENTAMICIN | – | – | – | – | – | – | – | – | – | – | – | – | – | – | – | – | – | MIC (Escherichia coli [2]): 2 µg/mL; MIC (Klebsiella pneumoniae [3]): 4 µg/mL; MIC (Proteus vulgaris [4]): 4 µg/mL; MIC (Staphylococcus aureus [5]): 22 µg/mL; MIC (Bacillus spizizenii [6]): 45 µg/mL; MIC (Bacillus cereus [7]): 10 µg/mL; MBC99.9 (Escherichia coli [8]): 8 µg/mL; MBC99.9 (Klebsiella pneumoniae [9]): 16 µg/mL; MBC99.9 (Proteus vulgaris [10]): 8 µg/mL; MBC99.9 (Staphylococcus aureus [11]): 50 µg/mL; MBC99.9 (Bacillus spizizenii [12]): 80 µg/mL; MBC99.9 (Bacillus cereus [13]): 22 µg/mL |
| COc1cccc2cc(-c3csc(-n4cc(C=O)c(-c5ccc(Cl)cc5)n4)n3)c(=O)oc12 | 38.2 | 71.7 | 41.9 | 125 (≈ 270 µM) | 129 (≈ 278 µM) | 132 (≈ 285 µM) | 139 (≈ 300 µM) | 133 (≈ 286 µM) | 126 (≈ 272 µM) | 185 (≈ 399 µM) | 260 (≈ 560 µM) | 260 (≈ 560 µM) | 275 (≈ 593 µM) | 260 (≈ 560 µM) | 250 (≈ 539 µM) | 3.27 | Active | growth inhibition (GI) (Bacillus cereus [15]): Active; growth inhibition (GI) (Bacillus spizizenii [16]): Active; growth inhibition (GI) (Proteus vulgaris [17]): Active; growth inhibition (GI) (Klebsiella pneumoniae [19]): Active; growth inhibition (GI) (Escherichia coli [20]): Active |
| COc1cccc2cc(-c3csc(-n4cc(C=O)c(-c5ccc(C)cc5)n4)n3)c(=O)oc12 | 31.4 | 42.6 | 28.2 | 133 (≈ 299 µM) | 150 (≈ 338 µM) | 142 (≈ 320 µM) | 150 (≈ 338 µM) | 150 (≈ 338 µM) | 136 (≈ 307 µM) | 260 (≈ 586 µM) | 300 (≈ 676 µM) | 285 (≈ 643 µM) | 300 (≈ 676 µM) | 300 (≈ 676 µM) | 275 (≈ 620 µM) | 1.93 | inactive | – |
| Cc1ccc(-c2nn(-c3nc(-c4cc5ccccc5oc4=O)cs3)cc2C=O)cc1 | 50.2 | 69.5 | 37.4 | 132 (≈ 320 µM) | 150 (≈ 363 µM) | 150 (≈ 363 µM) | 150 (≈ 363 µM) | 150 (≈ 363 µM) | 135 (≈ 327 µM) | 260 (≈ 629 µM) | 300 (≈ 726 µM) | 300 (≈ 726 µM) | 300 (≈ 726 µM) | 300 (≈ 726 µM) | 270 (≈ 653 µM) | 11 | inactive | – |
